Measurements from different studies.
Each line is one published result; the experiments were not run side by side.
Cell line: HCT-116
Read-out: cell growth or viability

Structure (SMILES) | method | time | IC50
Cc1cc(NS(=O)(=O)c2ccc(NC(=O)/C(C#N)=C/c3ccncc3)cc2)no1 | MTT | 48 h | 187 µM
COc1cc([C@@H]2c3cc4c(cc3[C@@H](O[C@@H]3O[C@@H]5CO[C@@H](C)O[C@H]5[C@H](O)[C@H]3O)[C@H]3COC(=O)[C@H]23)OCO4)cc(OC)c1O | MTS | 72 h | 0.59 µM
O=C(CSc1nc2ccccc2s1)N/N=C/c1ccc(OCC(=O)Nc2cccc([N+](=O)[O-])c2)cc1 | MTS | 72 h | 13.3 µM
O=C1C(=Nc2cccc(Cl)c2)c2ccccc2N1Cc1ccc([N+](=O)[O-])cc1 | MTT | 48 h | 0.84 µM
c1ccc(Cn2nc(-c3ncc(-c4ccccc4)s3)c3ccccc32)cc1 | – | 48 h | 50.6 µM
O=C1C(=Nc2ccccc2I)c2ccccc2N1Cc1ccc(Br)cc1 | MTT | 48 h | 1.33 µM
CONC(=O)Cc1c(C)n(-c2nc3c(c(NCc4ccccc4)n2)CCCN3)c2ccccc12 | ATP luminescence | 72 h | 4.2 µM
c1ccc(-c2cc(CNc3cccc4cccnc34)on2)nc1 | MTS | 72 h | > 100 µM
O=[N+]([O-])c1cc(Br)c(O)c(C=NNc2ccc(Br)cc2)c1 | MTT | 24 h | 15.3 µM
FC(F)(F)c1cc(OCc2cc(-c3ccccc3)no2)c2ccccc2n1 | MTS | 72 h | > 100 µM
CC(=O)c1nc2ccccc2n1Cc1cn([C@@H]2O[C@H](CO)[C@H](O)[C@H](O)[C@H]2O)nn1 | LDH | 48 h | 8.68 µM
S=C(N/N=C/c1cccc2cc3ccccc3nc12)Nc1ccccc1 | MTT | 48 h | > 50 µM
c1ccc2c(c1)ncn2Cn1cncn1 | MTT | 24 h | 102 µM
O=[N+]([O-])c1ccc(O)c(C=NNc2ccc(Br)cc2)c1 | MTT | 24 h | 7.23 µM
O=C(C=Cc1ccc(OCCCCOc2ccc(C=CC(=O)c3cccs3)cc2)cc1)c1cccs1 | MTT | 48 h | 278 µM
CC(C)c1cccc(C(C)C)c1N=C1C(=O)Nc2ccccc21 | MTT | 48 h | 4.65 µM
Cc1cccc(NC(=O)Cn2cc(COc3ncnc4[nH]cnc34)nn2)c1 | MTT | – | 55.3 µM
Cc1cc(Cn2ccnc2)nn1C | MTT | 24 h | 241 µM
C#CCn1c(C2CC(c3ccc(F)cc3)=NN2C(C)=O)nc2ccccc21 (stereo not shown) | LDH | 48 h | 6.85 µM
O=[N+]([O-])c1ccc(O)c(C=NNc2ccc(C(F)(F)F)cc2)c1 | MTT | 24 h | 11.3 µM
FC(F)(F)c1ccc(-c2nnc(-c3nn(Cc4ccc(Cl)cc4Cl)c4ccccc34)o2)cc1 | – | 48 h | 323 µM
O=[N+]([O-])c1ccc(NC(=S)N/N=C/c2cccc3cc4ccccc4nc23)cc1 | MTT | 48 h | > 50 µM
O=C(O)c1nn(Cc2ccc(Cl)cc2Cl)c2ccccc12 | – | 48 h | 247 µM
CN1CCC(NC2CCc3[nH]c4c(C(N)=O)ccc(-c5ccccc5Cl)c4c3C2)CC1 (stereo not shown) | – | 96 h | 0.00023 µM
O=[N+]([O-])c1cc(Br)c(O)c(C=NNc2ccc(C(F)(F)F)cc2)c1 | MTT | 24 h | 9.42 µM
COc1ccc(N(Cc2nc(-c3ccc(F)cc3)cs2)C(=O)CCCCCC(=O)NO)cc1 | MTT | 72 h | 3.2 µM
CCc1ccc(N=C2C(=O)N(Cc3ccccc3)c3ccccc32)cc1 | MTT | 48 h | 0.9 µM
FC(F)(F)c1ccc(-c2cc(CNc3cccc4cccnc34)on2)cc1 | MTS | 72 h | > 100 µM

Structure (SMILES) | method | time | IC50
Cc1cccc(N=C2C(=O)N(Cc3ccc(Br)cc3)c3ccccc32)c1 | MTT | 48 h | 8.21 µM
Cc1cccc([N+](=O)[O-])c1N=C1SCC(=O)N1c1nnc(-c2ccc(C(F)(F)F)cc2N=C2SCC(=O)N2c2c(C)cccc2[N+](=O)[O-])s1 | MTT | – | 61.2 µM
CC(C)c1ccc(/C=C2\N=C(SCc3ccccc3)N(c3ccccc3)C2=O)cc1 | MTT | – | 72.9 µg/mL
O=C1CS/C(=N\c2ccccc2Cl)N1c1nnc(-c2ccc(C(F)(F)F)cc2/N=C2\SCC(=O)N2c2ccccc2Cl)s1 | MTT | – | 57.9 µM
O=C1/C(=C/c2ccc([N+](=O)[O-])cc2[N+](=O)[O-])NC(=S)N1c1ccccc1 | MTT | – | 98.5 µg/mL
Cc1cc2c(C(N)=O)cccc2n1-c1nc2c(c(NCc3ccccn3)n1)CCCN2 | ATP luminescence | 72 h | 0.8 µM
COc1cccc2c1C(=O)c1c(O)c3c(c(O)c1C2=O)C[C@@](O)(C(=O)CO)C[C@@H]3O[C@H]1C[C@H](N)[C@H](O)[C@H](C)O1 | MTT | – | 4.12 µg/mL
N#Cc1ccc(-c2cc(CNc3cccc4cccnc34)on2)cc1 | MTS | 72 h | > 100 µM
c1ccc(-c2noc(-c3nn(Cc4ccncc4)c4ccccc34)n2)cc1 | – | 48 h | 47.5 µM
Cc1cc(NS(=O)(=O)c2ccc(NC(=O)/C(C#N)=C/c3cccnc3)cc2)no1 | MTT | 48 h | > 200 µM
CCCNC(=S)N/N=C/c1cccc2cc3ccccc3nc12 | MTT | 48 h | 43.3 µM
O=C(C=Cc1cccs1)c1ccc(OCCOc2ccc(C(=O)C=Cc3cccs3)cc2)cc1 | MTT | 48 h | 18.1 µM
CC(=O)O[C@@H]1[C@@H](OC(C)=O)[C@H](OC(C)=O)CO[C@H]1n1cc(Cn2c(C(C)=O)nc3ccccc32)nn1 | LDH | 48 h | 7.74 µM
Cc1cc2c(C(N)=O)cccc2n1-c1nc2c(c(NCc3ccccc3O)n1)CCCN2 | ATP luminescence | 72 h | 5 µM
O=[N+]([O-])c1cc(I)c(O)c(C=NNc2ccc(Cl)cc2)c1 | MTT | 24 h | 13.9 µM
COc1cccc(N=C2SCC(=O)N2c2nnc(-c3ccc(C(F)(F)F)cc3N=C3SCC(=O)N3c3cccc(OC)c3)s2)c1 | MTT | – | 71.4 µM
Cc1cc2c(C(N)=O)cccc2n1-c1nc2c(c(OCc3ccccc3)n1)CCCN2 | ATP luminescence | 72 h | 3.4 µM
Cc1cc(C)n(Cn2cnc3ccccc32)n1 | MTT | 24 h | 70.2 µM
COc1cc(N=C2C(=O)Nc3ccccc32)cc(OC)c1 | MTT | 48 h | 24.4 µM
Cc1noc(-c2nn(Cc3ccc(Cl)cc3Cl)c3ccccc23)n1 | – | 48 h | 192 µM
O=c1cc(OCc2cc(-c3ccc(Cl)cc3Cl)no2)c2ccccc2o1 | MTS | 72 h | > 100 µM
Cc1cccc(N=C2C(=O)N(Cc3cccc(Cl)c3)c3ccccc32)c1 | MTT | 48 h | 7.13 µM
c1ccc(Cc2nnc(-c3nn(Cc4ccccc4)c4ccccc34)o2)cc1 | – | 48 h | 15.1 µM
COc1ccc(N(Cc2csc(-c3ccccc3)n2)C(=O)CCCCCC(=O)NO)cc1 | MTT | 72 h | 1.12 µM
O=P1(C2CCCCC2)CCCCC1 | MTT | 72 h | 13.8 µM
CC(C)c1cccc(C(C)C)c1N=C1C(=O)N(Cc2ccc(Br)cc2)c2ccccc21 | MTT | 48 h | 37.4 µM
O=C1CSC(=Nc2cc([N+](=O)[O-])ccc2[N+](=O)[O-])N1c1nnc(-c2ccc(C(F)(F)F)cc2N=C2SCC(=O)N2c2cc([N+](=O)[O-])ccc2[N+](=O)[O-])s1 | MTT | – | 80.9 µM
